Measurements: ChEMBL document CHEMBL2216753, “Novel 1,4-benzoxazine and 1,4-benzodioxine inhibitors of angiogenesis” (Eur J Med Chem, 2012)
Calls of active or inactive are those of the source. The calls are words filed in the database; no cut-off is given here.

Key:
[1] = Antiproliferative activity against human HMEC1 cells after 7 days by coulter counter method; type: functional, cell-based; details: HMEC-1, 168 h
HeLa [2] = experiment: Cytotoxicity against human HeLa cells at 30 uM after 3 days by coulter counter method; type: cell-based; details: 72 h
Method in brief: (§1)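 Cells seeded at 10,000 cells per cm2; after 16 h, fresh medium with test compound added. Cells trypsinized and counted with a Coulter counter on day 4 (BAEC, HeLa, MCF-7) or day 7 (HMEC-1). Cytotoxicity (cell death) was judged after 3 days in culture. HMEC-1 grown in EGM-2 with supplements and growth factors.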

[3] = Antimigratory activity against mouse MAEC cell migration at 10 uM after 5 hrs by wound closure assay; type: functional
Method in brief: (§2)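 Confluent MAEC monolayers wounded with a 1.0-mm wide micropipette tip, then incubated in fresh medium with test compound. Wounds photographed after 5 h and width calculated from digital images. Mean ± SD of 2–4 independent experiments; Student t test, p < 0.05 significant.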

[4] = Antiproliferative activity against bovine BAEC cells after 4 days by coulter counter method; type: functional, cell-based; details: Bos taurus, 96 h
MAEC [5] = experiment: (§3) Antimigratory activity against mouse MAEC cell migration at 30 uM after 5 hrs by wound closure assay; type: functional; method in brief: as §2
MAEC [6] = experiment: Antimigratory activity against mouse MAEC cell migration after 5 hrs by wound closure assay; type: functional, cell-based; method in brief: as §2
HMEC-1 [7] = experiment: Antiangiogenic activity in human HMEC1 cells assessed as inhibition of tube formation at 10 uM after 4 to 6 hrs by matrigel assay; type: functional, cell-based
Method in brief: (§4)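 HMEC-1 (60,000 cells) seeded on matrigel (10 mg/mL) after 30 min gelling at 37 °C, in DMEM containing test compound; after 4–6 h cells photographed and tubes scored 0 (none) to 3 (maximal, like untreated control). Mean ± SD of 2–4 independent experiments; Student t test, p < 0.05 significant.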

[8] = Antimigratory activity against mouse MAEC cell migration at 3 uM after 5 hrs by wound closure assay; type: functional; method in brief: as §2
Gallus gallus = species on record: Gallus gallus; experiment: Antiangiogenic activity in chicken embryo chorioallantoic membrane model at 250 nmol/disc after 3 days; type: functional, tissue-based
MCF7 [9] = experiment: Antiproliferative activity against human MCF7 cells after 4 days by coulter counter method; type: functional, cell-based; details: MCF7, 96 h
HMEC-1 [10] = experiment: Antiangiogenic activity in human HMEC1 cells assessed as inhibition of tube formation at 30 uM after 4 to 6 hrs by matrigel assay; type: functional, cell-based; method in brief: as §4
HeLa [11] = experiment: Antiproliferative activity against human HeLa cells after 4 days by coulter counter method; type: functional, cell-based; details: 96 h
MCF7 [12] = experiment: Cytotoxicity against human MCF7 cells at 100 uM after 3 days by coulter counter method; type: cell-based; details: mcf7, 72 h; method in brief: as §1
[13] = Cytotoxicity against bovine BAEC cells at 100 uM after 3 days by coulter counter method; type: cell-based, Bos taurus; details: cattle, 72 h; method in brief: as §1
HeLa [14] = experiment: Cytotoxicity against human HeLa cells at 100 uM after 3 days by coulter counter method; type: cell-based; details: 72 h; method in brief: as §1
[15] = Cytotoxicity against human HMEC1 cells at 30 uM after 3 days by coulter counter method; type: cell-based; details: hmec-1, 72 h; method in brief: as §1
[16] = Cytotoxicity against bovine BAEC cells at 30 uM after 3 days by coulter counter method; type: cell-based, Bos taurus; details: cattle, 72 h; method in brief: as §1
MCF7 [17] = experiment: Cytotoxicity against human MCF7 cells at 30 uM after 3 days by coulter counter method; type: cell-based; details: mcf7, 72 h; method in brief: as §1
[18] = Cytotoxicity against human HMEC1 cells at 100 uM after 3 days by coulter counter method; type: cell-based; details: hmec-1, 72 h; method in brief: as §1
HMEC-1 [19] = experiment: Antiangiogenic activity in human HMEC1 cells assessed as inhibition of tube formation after 4 to 6 hrs by matrigel assay; type: functional, cell-based; method in brief: as §4
[20] = as §3; type: functional; method in brief: as §2
HMEC-1 [21] = experiment: Antiangiogenic activity in human HMEC1 cells assessed as inhibition of tube formation at 100 uM after 4 to 6 hrs by matrigel assay; type: functional, cell-based; method in brief: as §4
[22] = target: Vascular endothelial growth factor receptor 2 (Homo sapiens, UniProt P35968); experiment: Inhibition of human recombinant VEGFR2 expressed in Sf9 insect cells assessed as inhibition of poly(Glu,Tyr) 4:1 substrate phosphorylation by radiometric assay
Sequence of Vascular endothelial growth factor receptor 2 (P35968 whole entry, the tested form may be a part): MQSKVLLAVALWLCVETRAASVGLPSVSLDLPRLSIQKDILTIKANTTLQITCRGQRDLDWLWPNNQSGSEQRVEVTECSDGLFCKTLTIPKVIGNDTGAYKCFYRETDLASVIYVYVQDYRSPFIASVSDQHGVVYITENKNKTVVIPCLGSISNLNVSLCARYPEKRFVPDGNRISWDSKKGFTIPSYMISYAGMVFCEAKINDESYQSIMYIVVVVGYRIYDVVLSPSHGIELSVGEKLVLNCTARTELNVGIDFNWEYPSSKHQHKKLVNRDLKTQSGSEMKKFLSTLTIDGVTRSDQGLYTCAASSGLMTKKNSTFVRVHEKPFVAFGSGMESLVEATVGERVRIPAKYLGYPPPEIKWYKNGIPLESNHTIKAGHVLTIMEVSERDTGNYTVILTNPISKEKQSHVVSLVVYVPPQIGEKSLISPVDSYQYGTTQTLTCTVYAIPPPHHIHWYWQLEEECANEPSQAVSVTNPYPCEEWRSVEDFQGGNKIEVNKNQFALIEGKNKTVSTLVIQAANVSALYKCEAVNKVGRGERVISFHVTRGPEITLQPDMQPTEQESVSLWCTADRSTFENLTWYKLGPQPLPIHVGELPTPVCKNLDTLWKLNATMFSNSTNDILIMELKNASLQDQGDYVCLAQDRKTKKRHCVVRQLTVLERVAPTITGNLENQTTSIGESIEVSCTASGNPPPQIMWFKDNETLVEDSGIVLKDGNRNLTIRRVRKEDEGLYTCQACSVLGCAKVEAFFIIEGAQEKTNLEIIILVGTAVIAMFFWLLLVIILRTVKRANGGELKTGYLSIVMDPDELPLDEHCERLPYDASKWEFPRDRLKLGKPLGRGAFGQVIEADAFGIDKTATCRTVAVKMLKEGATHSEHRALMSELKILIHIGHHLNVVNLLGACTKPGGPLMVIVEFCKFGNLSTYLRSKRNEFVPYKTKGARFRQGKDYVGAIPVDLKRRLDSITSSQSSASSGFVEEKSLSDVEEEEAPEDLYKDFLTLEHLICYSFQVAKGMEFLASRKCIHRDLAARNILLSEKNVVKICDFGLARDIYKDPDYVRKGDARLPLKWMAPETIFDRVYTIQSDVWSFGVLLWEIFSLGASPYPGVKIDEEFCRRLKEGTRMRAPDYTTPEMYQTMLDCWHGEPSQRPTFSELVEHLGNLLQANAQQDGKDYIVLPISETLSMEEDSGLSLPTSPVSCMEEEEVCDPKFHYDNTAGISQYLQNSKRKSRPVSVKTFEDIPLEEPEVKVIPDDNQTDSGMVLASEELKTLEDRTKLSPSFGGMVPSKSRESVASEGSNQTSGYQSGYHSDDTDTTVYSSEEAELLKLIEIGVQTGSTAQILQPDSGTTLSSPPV
Method in brief: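 Human recombinant GST-fusion VEGFR2 kinase, expressed in Sf9 cells and purified on GSH-agarose, with poly(Glu,Tyr) 4:1 as substrate; phosphorylation read radiometrically. Racemic trifluoroacetate salts tested at 10 concentrations (1 × 10−4 M to 3 × 10−9 M) to give IC50, run in singlicate by a contract lab.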

SMILES	IC50 [1] [µM]	Activity (HeLa [2])	inhibition at 10 µM [3] [%]	IC50 [4] [µM]	inhibition (MAEC [5])	inhibition (MAEC [6])	inhibition (HMEC-1 [7])	inhibition (Gallus gallus)	IC50 (MCF7 [9]) [µM]	inhibition (HMEC-1 [10])	IC50 (HeLa [11]) [µM]	Activity (MCF7 [12])	Activity [13]	Activity (HeLa [14])	Activity [15]	Activity [16]	Activity (MCF7 [17])	Activity [18]	also measured
CCOC(=O)CN(Cc1cccc(F)c1)c1ccc2c(c1)N(C)CC(C)(COc1ccc(C(=N)N)cc1)O2 (stereo not drawn)	6	Toxic	50	3.9	Active	Dose-dependent effect	inactive	Active	4.2	Active	4.6	Toxic	Toxic	Toxic	Toxic	Toxic	Toxic	Toxic	inhibition at 3 µM [8]: > 40%
CCOC(=O)C(=O)N(Cc1cc(F)cc(F)c1)c1ccc2c(c1)OC(C)(COc1ccc(C(=N)N)cc1)CN2C (stereo not drawn)	6.8	Non-toxic	50	4.6	Active	Dose-dependent effect		Active	2.9		6.6	Toxic	Toxic	Toxic	Non-toxic	Non-toxic	Non-toxic	Toxic	inhibition at 3 µM [8]: > 40%; inhibition (HMEC-1 [19]): Dose-dependent effect
CCOC(=O)C(=O)N(Cc1ccccc1)c1ccc2c(c1)OC(C)(CO)CN2C (stereo not drawn)	> 100		> 40	> 100		Dose-dependent effect	inactive		> 100	Active	> 100	Toxic	Toxic	Toxic				Toxic	inhibition at 30 µM [20]: > 80%; inhibition (HMEC-1 [19]): Active; inhibition (HMEC-1 [21]): Active
CN1CC(C)(COc2ccc(C(=N)N)cc2)Oc2ccc(N(CC(=O)O)Cc3cc(F)cc(F)c3)cc21 (racemic) [listing 1 of 2 here]																			inhibition [22]: Dose-dependent effect
CN1CC(C)(COc2ccc(C(=N)N)cc2)Oc2ccc(N(CC(=O)O)Cc3cc(F)cc(F)c3)cc21 (racemic) [listing 2 of 2 here]																			IC50 [22]: 22.5 µM
CCOC(=O)C(=O)N(Cc1cc(F)cc(F)c1)c1ccc2c(c1)OC(C)(CO)CN2C (stereo not drawn)	89		> 40	60		Dose-dependent effect	inactive		45	Active	44	Toxic	Toxic	Toxic				Toxic	inhibition at 30 µM [20]: > 80%; inhibition (HMEC-1 [19]): Active; inhibition (HMEC-1 [21]): Active
CCOC(=O)CN(Cc1ccc(F)c(F)c1)c1ccc2c(c1)N(C)CC(C)(COc1ccc(C(=N)N)cc1)O2 (stereo not drawn)	4.2	Toxic	50	4.1	Active	Dose-dependent effect	inactive	Active	3.9	Active	4.8	Toxic	Toxic	Toxic	Toxic	Toxic	Toxic	Toxic	
CCOC(=O)CN(Cc1ccc(F)cc1)c1ccc2c(c1)OC(C)(COc1ccc(C(=N)N)cc1)CN2C (stereo not drawn)	2.9	Toxic	78	2.9		Dose-dependent effect	inactive	Active	5.3	Active	4	Toxic	Toxic	Toxic	Toxic	Toxic	Toxic	Toxic	inhibition at 30 µM [20]: 95%; inhibition at 3 µM [8]: 41%
CCOC(=O)C(=O)N(Cc1cccc(F)c1)c1ccc2c(c1)N(C)CC(C)(COc1ccc(C(=N)N)cc1)O2 (stereo not drawn)	7.7	Non-toxic	50	18					6.5		20	Toxic	Toxic	Toxic	Non-toxic	Non-toxic	Non-toxic	Toxic	inhibition at 3 µM [8]: > 40%
CCOC(=O)CN(Cc1ccc(F)cc1)c1ccc2c(c1)N(C)CC(C)(COc1ccc(C(=N)N)cc1)O2 (stereo not drawn)	6	Toxic	50	3.8	Active	Dose-dependent effect	inactive	Active	4.1	Active	4.8	Toxic	Toxic	Toxic	Toxic	Toxic	Toxic	Toxic	
CCOC(=O)CN(Cc1cc(F)cc(F)c1)c1ccc2c(c1)OC(C)(COc1ccc(C(=N)N)cc1)CN2C (stereo not drawn)	1.8	Toxic	50	4.1	Active	Dose-dependent effect	inactive	Active	3.5	Active	4.9	Toxic	Toxic	Toxic	Toxic	Toxic	Toxic	Toxic	
CCOC(=O)CN(Cc1ccc(F)c(F)c1)c1ccc2c(c1)OC(C)(COc1ccc(C(=N)N)cc1)CN2C (stereo not drawn)	2.5	Toxic	50	4	Active	Dose-dependent effect	inactive	Active	4	Active	4.1	Toxic	Toxic	Toxic	Toxic	Toxic	Toxic	Toxic	
CCOC(=O)CN(Cc1cccc(F)c1)c1ccc2c(c1)OC(C)(COc1ccc(C(=N)N)cc1)CN2C (stereo not drawn)	2.6	Toxic	50	4.1	Active	Dose-dependent effect	inactive	Active	3.9	Active	4.5	Toxic	Toxic	Toxic	Toxic	Toxic	Toxic	Toxic	
CCOC(=O)C(=O)N(Cc1cccc(F)c1)c1ccc2c(c1)N(C)CC(C)(COc1ccc(C(=N)N)cc1)O2 (racemic)																			IC50 [22]: 80 µM
